Source: ChEMBL document CHEMBL1148737, “Quantitative structure-activity relationship studies of [(biphenyloxy)propyl]isoxazole derivatives. Inhibitors of human rhinovirus 2 replication” (J Med Chem, 2007)

How the values were obtained:
[1] = test system: rhinovirus A2; assay: Antiviral activity against HRV2 in HeLa cells by CPE assay; assay type: functional; set-up: unit not given here
How it was run: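 HRV-2 stock grown in HeLa cells. 1-day-old confluent HeLa monolayers were given compound in test medium (2% NCS) plus virus at MOI 0.01 after medium removal. CPE was scored 72 h post-infection by crystal violet uptake, with six uninfected and six infected untreated wells per plate and pleconaril as reference. IC50 was taken from mean dose-response curves of at least three separate experiments.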

[2] = Selectivity index, ratio of CC50 for HeLa cells to IC50 for HRV2; assay type: functional
How it was run: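 Computed as CC50 (HeLa, 72 h crystal violet viability) divided by IC50 (HRV-2 CPE inhibition in HeLa, 72 h), both in µg/mL.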

[3] = test system: HeLa; assay: Cytotoxicity against human HeLa cells; assay type: cell-based; set-up: unit not given here
How it was run: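 2-day-old confluent HeLa monolayers were exposed to serial 2-fold compound dilutions for 72 h at 37 °C, 5% CO2. Cells were fixed and stained with crystal violet formalin, and the dye was extracted and read at 550/630 nm. Viability was expressed as percent of the mean of six mock-treated controls. CC50 is the concentration cutting viability by 50%.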

For `Cc1cc(CCCOc2c(C)cc(-c3ccc(-c4ccccc4)cc3)cc2C)on1`, the logIC50 [1] was 1.7, the logSI [2] was 0 and the logCC50 [3] was 1.7.

With `Cc1cc(CCCOc2c(C)cc(-c3ccc(OC(F)(F)F)cc3)cc2C)on1` the logIC50 [1] was 0.05, the logSI [2] was 1 and the logCC50 [3] was 1.03.

`Cc1cc(CCCOc2c(C)cc(-c3ccccc3C)cc2C)on1` showed a logIC50 [1] of -1.09, a logSI [2] of 1.76 and a logCC50 [3] of 0.66.

Compound `Cc1cc(CCCOc2c(C)cc(-c3ccc(Br)cc3)cc2C)on1` has a logIC50 [1] of -0.15, a logSI [2] of 0.85 and a logCC50 [3] of 0.68.

Work on `Cc1ccc(C)c(-c2cc(C)c(OCCCc3cc(C)no3)c(C)c2)c1` yielded a logIC50 [1] of 1.06, a logSI [2] of 0.6 and a logCC50 [3] of 1.7.

Work on `Cc1cc(CCCOc2c(C)cc(-c3ccc(C=O)cc3)cc2C)on1` yielded a logIC50 [1] of -1.09, a logSI [2] of 2.09 and a logCC50 [3] of 1.

In the case of `CC(=O)c1ccc(-c2cc(C)c(OCCCc3cc(C)no3)c(C)c2)cc1`, the logIC50 [1] is reported as -0.63, the logSI [2] is reported as 2.33 and the logCC50 [3] is reported as 1.7.

`C=Cc1ccc(-c2cc(C)c(OCCCc3cc(C)no3)c(C)c2)cc1` gave a logIC50 [1] of -0.9, a logSI [2] of 3.2 and a logCC50 [3] of 2.3.

Work on `Cc1cc(CCCOc2c(C)cc(-c3cc(F)c(F)c(F)c3)cc2C)on1` yielded a logIC50 [1] of -1.46, a logSI [2] of 3.34 and a logCC50 [3] of 1.88.

`Cc1cc(CCCOc2c(C)cc(-c3ccc(F)c(C)c3)cc2C)on1` gave a logIC50 [1] of -1.82, a logSI [2] of 3.1 and a logCC50 [3] of 1.28.

With `Cc1cc(CCCOc2c(C)cc(-c3cc(C(F)(F)F)cc(C(F)(F)F)c3)cc2C)on1` the logIC50 [1] was 1.7, the logSI [2] was 0 and the logCC50 [3] was 1.7.

Compound `Cc1cc(CCCOc2c(C)cc(-c3cccc(F)c3)cc2C)on1` has a logIC50 [1] of -1.4, a logSI [2] of 2.36 and a logCC50 [3] of 0.96.

For `Cc1cc(CCCOc2c(C)cc(-c3ccc(C(F)(F)F)cc3)cc2C)on1`, the logIC50 [1] was -0.97, the logSI [2] was 2.05 and the logCC50 [3] was 1.08.

`Cc1cc(CCCOc2c(C)cc(-c3cccc([N+](=O)[O-])c3)cc2C)on1` gave a logIC50 [1] of -1.47, a logSI [2] of 2.25 and a logCC50 [3] of 0.79.

`Cc1cc(CCCOc2c(C)cc(-c3ccc(F)cc3F)cc2C)on1` gave a logIC50 [1] of -2.3, a logSI [2] of 3.2 and a logCC50 [3] of 0.9.

In the case of `COc1cc(-c2cc(C)c(OCCCc3cc(C)no3)c(C)c2)cc(OC)c1OC`, the logIC50 [1] is reported as -0.54, the logSI [2] is reported as 1.53 and the logCC50 [3] is reported as 1.

In the case of `Cc1cc(CCCOc2c(C)cc(-c3ccc(C)c(C)c3)cc2C)on1`, the logIC50 [1] is reported as -1.31, the logSI [2] is reported as 1.97 and the logCC50 [3] is reported as 0.66.

Work on `Cc1cc(CCCOc2c(C)cc(-c3cccc(C(F)(F)F)c3)cc2C)on1` yielded a logIC50 [1] of -1.24, a logSI [2] of 2.32 and a logCC50 [3] of 1.08.

`Cc1cc(CCCOc2c(C)cc(-c3cccc4ccccc34)cc2C)on1` gave a logIC50 [1] of -0.2, a logSI [2] of 1.16 and a logCC50 [3] of 0.96.

With `Cc1cc(CCCOc2c(C)cc(-c3ccc(F)cc3)cc2C)on1` the logIC50 [1] was -2.05, the logSI [2] was 3.74 and the logCC50 [3] was 1.7.

In the case of `Cc1cc(CCCOc2c(C)cc(-c3noc(C(F)(F)F)n3)cc2C)on1` [PLECONARIL], the logIC50 [1] is reported as -1.7, the logSI [2] is reported as 2.8 and the logCC50 [3] is reported as 1.1.
